32 compounds from PubChem BioAssay can be followed below.

Activity calls are given as the source filed them.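 Rule for the calls, unless noted: active = potentiation averaged over duplicate wells exceeding buffer-only control mean by more than 3 SD; inactive = the rest.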

Assay [1] is described as follows: nonspecific flux increase, KCNQ1-free cells – parental CHO cells, counter-screen for KCNQ1 potentiator project (AID 493006;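 active = duplicate-averaged activation above buffer control mean plus 5 SD of those controls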;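 for activation: fluorescence ratio of max minus min over baseline after K+ and Tl+ depolarization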). The conditions noted are these: parental CHO-K1 cells, FluxOR thallium flux, at 10 µM; active compounds read high. The method in brief:
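Material: untransfected host CHO-K1 cells with FluxOR thallium dye. Timing: overnight 37 °C plating, 90 min RT dye, 20 min compound. Detection: kinetic FluxOR fluorescence, 10 s baseline, 110 s after stimulus. Read-out basis: max-minus-min fluorescence over baseline, percent of buffer-to-R-L3 span. Replicates: duplicate wells per compound, percent values averaged.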
In general terms: The purpose of a counterscreen is to sort out artefacts and off-target activity.

For assay [2], the target named is Potassium voltage-gated channel subfamily KQT member 1 (Homo sapiens) (UniProt P51787). The experiment in a line: enhancement of KCNQ1 channel thallium flux – FluxOR thallium flux, CHO cells, duplicates, confirmation (AID 493007).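 For outcome: cells depolarized by a potassium plus thallium sulfate stimulus after compound.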 The conditions noted are these: KCNQ1 cell line, FluxOR thallium flux fluorescence, at 10 µM; active compounds read high, % of reference activator effect, buffer zero. Summed up:
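Test system – KCNQ1-expressing CHO cell line · Incubation – FluxOR dye loading 90 min, compound exposure 20 min, room temperature · Detection – FluxOR Tl+ flux fluorescence, 10 s baseline plus 110 s recording · Controls – buffer-only wells as 0% and R-L3 activator as 100%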

Assay [3] has as its target Potassium voltage-gated channel subfamily KQT member 2 (Rattus norvegicus) (UniProt O88943). The experiment in a line: KCNQ2 thallium flux enhancement – KCNQ2-CHO-K1 cells, selectivity assay for KCNQ1 potentiator project (AID 493009;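 active = mean duplicate potentiation above the buffer control mean plus 5 SD of buffer wells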;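 note: assay conditions were tuned for KCNQ1 rather than KCNQ2 modulators; signal is max minus min fluorescence divided by baseline after thallium stimulus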). The conditions noted are these: FluxOR thallium flux fluorescence, at 10 µM; active compounds read high, scaled: buffer 0, activator control 100.

In assay [4] the target is Potassium voltage-gated channel subfamily KQT member 1 (Homo sapiens) (UniProt P51787). The experiment in a line: KCNQ1 activators by electrophysiology – IonWorks patch clamp, KCNQ1-CHO cells, orthogonal assay for KCNQ1 potentiator project, confirmation (AID 493184;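 active = current rise at least 3 SD above the untreated control mean in each of two repeat wells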;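 for current potentiation: percent change of the same well's current before compound addition so 0% = no change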). Particulars: automated patch clamp current, at 10 µM; active compounds read high. Summed up: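 Read-out: Percent current increase versus pre-compound level | Assay system: CHO cells carrying KCNQ1 | Measured by: Automated perforated-patch electrophysiology | Medium: External bath solution at pH 7.4 | Dosing: One dose, 10 µM final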
Sequence of Potassium voltage-gated channel subfamily KQT member 1 (Homo sapiens) (P51787 whole entry, looked up): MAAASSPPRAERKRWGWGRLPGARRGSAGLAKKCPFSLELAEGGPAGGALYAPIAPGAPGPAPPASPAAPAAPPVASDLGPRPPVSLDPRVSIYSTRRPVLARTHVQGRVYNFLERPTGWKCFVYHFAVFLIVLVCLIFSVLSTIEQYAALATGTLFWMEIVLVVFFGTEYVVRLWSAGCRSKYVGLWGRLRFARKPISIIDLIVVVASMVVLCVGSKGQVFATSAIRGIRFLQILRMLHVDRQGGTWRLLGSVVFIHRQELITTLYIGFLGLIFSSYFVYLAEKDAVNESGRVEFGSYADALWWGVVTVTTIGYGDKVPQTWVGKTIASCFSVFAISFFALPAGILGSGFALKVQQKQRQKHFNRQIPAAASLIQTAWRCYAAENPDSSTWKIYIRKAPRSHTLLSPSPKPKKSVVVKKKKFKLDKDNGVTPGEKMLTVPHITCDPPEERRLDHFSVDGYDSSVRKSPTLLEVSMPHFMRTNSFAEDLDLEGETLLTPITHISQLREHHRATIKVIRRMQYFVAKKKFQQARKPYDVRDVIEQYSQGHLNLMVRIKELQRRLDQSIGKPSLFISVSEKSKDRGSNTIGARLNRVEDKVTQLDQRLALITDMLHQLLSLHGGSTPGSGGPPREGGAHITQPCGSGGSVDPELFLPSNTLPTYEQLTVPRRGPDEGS
(Patch clamp records ionic current or voltage across a cell membrane.)

Sequence of Potassium voltage-gated channel subfamily KQT member 2 (Rattus norvegicus) (O88943 whole entry, looked up): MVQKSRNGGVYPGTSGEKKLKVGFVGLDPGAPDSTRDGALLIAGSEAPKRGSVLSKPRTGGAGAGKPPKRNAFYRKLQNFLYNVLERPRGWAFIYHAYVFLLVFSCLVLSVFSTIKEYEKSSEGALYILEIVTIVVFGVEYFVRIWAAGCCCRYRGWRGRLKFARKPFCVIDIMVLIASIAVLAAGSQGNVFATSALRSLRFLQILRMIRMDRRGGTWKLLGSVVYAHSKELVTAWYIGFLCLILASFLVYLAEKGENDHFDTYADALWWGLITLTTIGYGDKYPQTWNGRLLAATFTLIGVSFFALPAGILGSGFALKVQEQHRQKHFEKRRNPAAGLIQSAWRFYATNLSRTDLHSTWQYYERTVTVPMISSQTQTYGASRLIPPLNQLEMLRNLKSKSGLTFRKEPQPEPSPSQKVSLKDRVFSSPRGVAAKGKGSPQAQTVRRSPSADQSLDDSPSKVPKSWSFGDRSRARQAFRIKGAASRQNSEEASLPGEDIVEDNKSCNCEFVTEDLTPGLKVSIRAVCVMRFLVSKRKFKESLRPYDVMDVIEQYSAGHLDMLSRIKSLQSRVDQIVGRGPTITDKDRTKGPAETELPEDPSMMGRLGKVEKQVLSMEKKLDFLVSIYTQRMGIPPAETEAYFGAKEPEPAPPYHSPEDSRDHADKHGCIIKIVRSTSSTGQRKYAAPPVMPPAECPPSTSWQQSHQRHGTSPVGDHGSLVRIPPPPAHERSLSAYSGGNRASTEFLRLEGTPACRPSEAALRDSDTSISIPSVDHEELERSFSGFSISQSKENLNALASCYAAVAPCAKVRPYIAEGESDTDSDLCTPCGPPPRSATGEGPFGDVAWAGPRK

In the case of `COc1ccccc1NC(=O)CCN1CCN(c2ccc(Cl)cc2)CC1`, the outcome in assay [1], in assay [2], in assay [3] and in assay [4] was inactive.
As for `Cc1sc2nc(CSc3ccccc3)nc(N3CCN(C)CC3)c2c1C`, the outcome in assay [1], in assay [2], in assay [3] and in assay [4] was inactive.
Regarding `C=CCC(=O)N1CCC(n2nccc2NC(=O)CCOc2ccccc2)CC1`, the result in assay [1], in assay [2], in assay [3] and in assay [4] was inactive.
Turning to `CC(=O)c1c(N2CCCC2)[nH]c(-c2ccccc2)nc1=S`, the result in assay [1], in assay [2], in assay [3] and in assay [4] was inactive.
Consider `S=c1[nH]cnc2scc(-c3ccccc3)c12`, for which the activation in assay [1] was 192% (active). Besides, the potentiation in assay [2] was 52% (active); in assay [3], 205% (active). Besides, the result in assay [4] was inactive.
The matching figures for `CC(=O)Nc1cc(NC(C)=O)cc(C(=O)OC(C)C(=O)Nc2ccc(S(=O)(=O)N3CCCC3)cc2)c1` (stereo not drawn): 224% (active), 54% (active), 216% (active) and “inactive”.
As to `Cc1[nH]c(-c2ccccn2)nc(=S)c1Cl`, in assay [1], the activation is 244% (active). The potentiation was 106% (active) in assay [2] and 262% (active) in assay [3]. Also, the result in assay [4] was inactive.
Turning to `Oc1c(N=NC(=S)Nc2ccccc2F)c2ccccc2n1Cc1ccccc1Cl`, in assay [1], the activation is 180% (active). The potentiation in assay [2] was 81.5% (active); in assay [3], 210% (active). Also, the outcome in assay [4] was inactive.
On to `Cc1ccc(CN2C(=O)CC(Nc3ccc(N4CCOCC4)cc3)C2=O)cc1` (stereo not drawn), for which the outcome in assay [1], in assay [2], in assay [3] and in assay [4] was inactive.
Regarding `CCN(CC)C(=S)NC(=O)c1ccc(Cl)cc1Cl`, the activation in assay [1] was 226% (active). The potentiation in assay [2] is 50% (active); in assay [3], 196% (active). The result in assay [4] was inactive.
`CCOc1ccc(/C=C2/SC(=O)NC2=S)cc1`: the activation in assay [1] is 425% (active). Also, the figures for the potentiation in assay [2] and in assay [3] were 138% (active) and 379% (active), respectively. In addition, in assay [4], the result was inactive.
Regarding `CC(C)CCn1c(=S)[nH]c2ncccc2c1=O`, the activation in assay [1] was 152% (active). Also, the result in assay [2], in assay [3] and in assay [4] was inactive.
With `COc1ccc(CNC(=O)COC(=O)/C=C/c2ccc(Cl)cc2)cc1`, the outcome in assay [1], in assay [2], in assay [3] and in assay [4] was inactive.
In the case of `O=C1C(C2=C(O)c3ccccc3C2=O)=Nc2ccccc21`, in assay [1], the activation is 225% (active). The figures for the potentiation in assay [2] and in assay [3] were 61% (active) and 238% (active), respectively. Also, the result in assay [4] was inactive.
As for `S=c1nc(SCc2ccccc2)[nH]c2ccccc12`, the activation in assay [1] was 458% (active). Moreover, the values for the potentiation in assay [2] and in assay [3] were 320% (active) and 500% (active), respectively. Further, in assay [4], the outcome was inactive.
Consider `CN(C(=S)NC(=O)c1ccccc1)C1CCCCC1`, for which, in assay [1], the activation was 228% (active). Besides, the potentiation in assay [2] is 29% (active); in assay [3] it was 186% (active). Moreover, the result in assay [4] was inactive.
Regarding `CCC1(c2ccccc2)NC(=O)N(CC(=O)Nc2ccccc2C(=O)N2CCCCC2)C1=O` (stereo not drawn), the result in assay [1], in assay [2], in assay [3] and in assay [4] was inactive.
Take `CCc1ccc(NC(=O)C(=O)NNC(=O)COc2cccc(OC)c2)cc1`: in assay [1], the activation is 164% (active). Moreover, the values for the potentiation in assay [2] and in assay [3] were 76% (active) and 251% (active), respectively. The outcome in assay [4] was inactive.
Turning to `Cc1ccc2nsnc2c1S(=O)(=O)Nc1cccc2nsnc12`, the activation in assay [1] was 143% (active). Also, the results for the potentiation in assay [2] and in assay [3] were 26% (active) and 174% (active), respectively. Further, the result in assay [4] was inactive.
Regarding `Cc1cccc(C(=O)Nc2ccccc2C(=O)NCc2cccnc2)c1`, the result in assay [1], in assay [2], in assay [3] and in assay [4] was inactive.
As to `COc1ccc(-c2csc(NC(=O)C3CCCCN3S(=O)(=O)c3ccccc3)n2)cc1` (stereo not drawn), the outcome in assay [1] and in assay [3] was inactive. The potentiation in assay [2] was 93.5% (active). Further, the current potentiation in assay [4] was 122% (active).
On to `Cc1ccc(NC(=O)C(=O)NNC(=O)c2cccs2)cc1`, for which the activation in assay [1] is 337% (active). Besides, the potentiation in assay [2] is 88.5% (active); in assay [3], 326% (active). In addition, the outcome in assay [4] was inactive.
For the compound `O=c1cc(-c2c(F)c(F)c(F)c(F)c2F)oc2ccccc12`, the outcome in assay [1], in assay [2], in assay [3] and in assay [4] was inactive.
Take `Cc1ccc(O)c(C(=O)CC(=O)c2ccc(Cl)cc2)c1`: the result in assay [1], in assay [2], in assay [3] and in assay [4] was inactive.
With `C/C(=N\NS(=O)(=O)c1ccc(Br)cc1)c1cccs1`, the outcome in assay [1], in assay [2], in assay [3] and in assay [4] was inactive.
Turning to `O=C(O)CSc1c2c(nc3cc(C(=O)Nc4cccc(C(F)(F)F)c4)ccc13)CCC2`, the outcome in assay [1], in assay [2], in assay [3] and in assay [4] was inactive.
For `Cc1cc(C)cc(NC(=O)C(Sc2ncnc3ccccc23)c2ccccc2)c1` (stereo not drawn), the result in assay [1], in assay [2], in assay [3] and in assay [4] was inactive.
For the compound `COC(=O)c1sccc1NC(=S)NCc1ccc(Cl)cc1`, the activation in assay [1] was 144% (active). The potentiation in assay [2] was 62.5% (active). The result in assay [3] and in assay [4] was inactive.
On to `O=C(O)C(c1ccccc1)N1C(=O)/C(=C\c2ccc(-c3ccc(Br)cc3)o2)SC1=S` (stereo not drawn), for which the outcome in assay [1] and in assay [3] was inactive. The potentiation in assay [2] is 17.5% (active). Besides, the current potentiation in assay [4] was 15% (active).
With `COC(=O)c1ccc(NC(=S)NC(=O)c2c(Cl)cnn2C)cc1`, the activation in assay [1] is 142% (active). In addition, in assay [2], the potentiation is 26% (active). In addition, the result in assay [3] and in assay [4] was inactive.
`Cc1cc(C)n(-c2nc(NCCN(C)C)c3c4c(sc3n2)COC(C)(C)C4)n1`: the result in assay [1], in assay [2], in assay [3] and in assay [4] was inactive.
For `O=C(Nc1cccc(S(=O)(=O)NC2=NCCC2)c1)c1c(F)cccc1Cl`, the result in assay [1], in assay [2], in assay [3] and in assay [4] was inactive.
